Only some compounds are listed: those with a hit (about 2.3% of all), similar ones and a draw of the others.
TRPC4 agonist: opens the mouse TRPC4 cation channel; actives 0.49% (n = 310,000); B-score at 10 µM; HEK293 TRPC4beta/mu-opioid, Fluo4 calcium fluorescence; active compounds read high; AID 2237; Q9QUQ5;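 active means B-score above 5 SD of library B-scores, and initial fluorescence ratio not above library mean plus 5 SD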;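 further: positive B-score marks a calcium rise read as TRPC4 activation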
Target sequence (Q9QUQ5 whole entry, looked up): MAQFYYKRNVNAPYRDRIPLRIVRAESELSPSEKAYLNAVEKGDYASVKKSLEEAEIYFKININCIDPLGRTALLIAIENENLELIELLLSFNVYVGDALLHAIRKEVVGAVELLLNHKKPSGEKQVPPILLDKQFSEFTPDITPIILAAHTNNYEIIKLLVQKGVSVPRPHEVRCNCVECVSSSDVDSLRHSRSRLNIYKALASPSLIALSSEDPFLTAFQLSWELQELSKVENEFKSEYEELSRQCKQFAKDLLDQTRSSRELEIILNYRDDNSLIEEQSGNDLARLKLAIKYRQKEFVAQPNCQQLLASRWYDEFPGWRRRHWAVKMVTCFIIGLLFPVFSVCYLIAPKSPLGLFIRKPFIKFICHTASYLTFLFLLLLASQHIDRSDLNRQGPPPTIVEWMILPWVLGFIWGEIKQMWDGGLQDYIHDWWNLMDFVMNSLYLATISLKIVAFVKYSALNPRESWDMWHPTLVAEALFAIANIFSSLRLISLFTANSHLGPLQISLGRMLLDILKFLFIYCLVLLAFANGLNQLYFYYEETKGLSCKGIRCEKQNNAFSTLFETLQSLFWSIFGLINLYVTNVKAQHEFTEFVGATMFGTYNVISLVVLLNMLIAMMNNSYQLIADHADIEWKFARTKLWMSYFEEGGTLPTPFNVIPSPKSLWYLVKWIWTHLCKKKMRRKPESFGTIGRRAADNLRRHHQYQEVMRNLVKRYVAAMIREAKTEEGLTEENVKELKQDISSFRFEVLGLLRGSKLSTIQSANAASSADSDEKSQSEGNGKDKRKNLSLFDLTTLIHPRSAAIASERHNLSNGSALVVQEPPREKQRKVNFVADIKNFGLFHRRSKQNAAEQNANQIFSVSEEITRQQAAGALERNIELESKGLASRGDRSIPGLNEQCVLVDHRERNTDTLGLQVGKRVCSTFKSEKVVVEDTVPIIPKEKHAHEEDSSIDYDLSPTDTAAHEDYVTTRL
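Test system: HEK293 cells stably co-expressing mouse TRPC4beta and mu-opioid receptor | Schedule: Fluo4 dye loading 45 min at room temperature, 110 s recording | Measured by: Kinetic Fluo4 calcium fluorescence, 5 s baseline at 1 Hz | Evaluation: B score of integrated ratio | Controls: Buffer (low) and maximal DAMGO (high)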
TRPC6 act: activators of mouse TRPC6 channel; HEK293-TRPC6 membrane potential dye fluorescence; active compounds read high; B-score at 10 µM; actives 0.13% (n = 310,000); AID 2550;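 active means B-score of the integrated fluorescence ratio above library mean plus 3 SD, and starting fluorescence ratio within library mean plus 5 SD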;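 further: higher score means more depolarization so channel activation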
TRPC4 inh: blocks the mouse TRPC4 cation channel. Q9QUQ5. HEK293 TRPC4beta/mu-opioid, DAMGO-evoked Fluo4 calcium flux; active compounds read low. B-score at 10 µM. actives 0.39% (n = 300,000);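 active means B-score over 3 SD under the library average, no early fluorescence shift, positive overall ratio signal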
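test system = HEK293 cells with stable TRPC4beta plus mu-opioid receptor expression | detection = Fluo4 Ca2+ flux fluorescence | read-out = integrated fluorescence ratio relative to baseline, converted to per-well B score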
TRPC4 potent: allosteric potentiators of mouse TRPC4 channel | actives 0.42% (n = 310,000) | HEK293 TRPC4beta/mu-opioid, DAMGO EC20, Fluo-4 Ca2+ flux; active compounds read high | Q9QUQ5 | B-score at 10 µM;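 active means B-score of calcium response area above 5 SD of library B-scores, with initial fluorescence ratio within 5 SD of library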
TRPC6 inh: blocks the mouse TRPC6 cation channel | actives 1.1% (n = 310,000) | HEK293-TRPC6, membrane potential dye, ACh-evoked depolarization; active compounds read low | AID 2553 | Q61143 | B-score at 10 µM;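 active means B-score under library mean minus 3 SD, initial fluorescence not abnormally high, positive integrated signal ratio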;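 further: B-score derived from integrated fluorescence ratio over the kinetic read; more negative B-score means stronger inhibition of depolarization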
TRPC4 spec 2: second selectivity test of TRPC6 inhibitors: effect on mouse TRPC4; shares compounds with TRPC6 inh; HEK293 TRPC4/MOR, membrane potential dye fluorescence; channel activated by saturating DAMGO dose; inhibition, % at 10 µM; actives 42% (n = 920);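 active means compounds whose fluorescence signal differed from control wells by over 3 SD, either direction, in both duplicate plates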
TRPC4 spec: tests whether TRPC6 inhibitors also affect mouse TRPC4; shares compounds with TRPC6 inh; HEK293 TRPC4/mu-opioid, membrane potential fluorescence; activity change, negative = inhibition, % at 10 µM; actives 61% (n = 920);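 active means rise or fall in signal beyond 3 SD of buffer-only wells in both replicate plates, either sign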;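 further: integrated kinetic ratio of fluorescence range over baseline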
HEK293 MPD ctr 2-1: parental HEK293 nonspecific activity of TRPC6 inhibitors, second screen. shares compounds with TRPC6 inh. parental HEK293 membrane potential dye fluorescence; maximal acetylcholine challenge after compound addition. signal change vs control, % at 10 µM. actives 31% (n = 920). AID 2779;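 active means membrane potential signal moving either way by over 3 SD of the maximum-effect control, in both duplicate plates, meaning non-specific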
HEK293 MPD ctr-1: counter-screen for TRPC6 inhibitors: effect in parental HEK293 cells; membrane potential signal change, % at 10 µM; AID 2780; actives 60% (n = 920); shares compounds with TRPC6 inh; parental HEK293 membrane potential dye fluorescence;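 active means membrane potential signal shifting up or down by more than 3 SD of buffer-only wells, on both duplicate plates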
HEK293 MPD ctr-2: checks TRPC6 modulator effects in parental HEK293 cells; actives 51% (n = 2,400); membrane potential signal change, % at 10 µM; membrane potential dye fluorescence; AID 488924; shares compounds with TRPC6 inh;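 active means membrane potential signal moves up or down beyond 5 SD from buffer-only wells, on both duplicate plates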
HEK293 MPD ctr 2-2: parental HEK293 nonspecific activity of TRPC6 modulators, second screen | shares compounds with TRPC6 inh | membrane potential dye fluorescence; after compound, maximal acetylcholine stimulation | inhibition, % at 10 µM | actives 14% (n = 2,400) | AID 488926;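 active means membrane potential signal drops by more than 5 SD from the mean control signal, in both duplicate plates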
TRPC4 ctr mod: tests whether TRPC6 modulators also affect mouse TRPC4. shares compounds with TRPC6 inh. HEK293 TRPC4/mu-opioid, membrane potential fluorescence. percent change from control (negative = decrease, positive = increase), % at 10 µM. actives 69% (n = 2,400);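 active means membrane potential signal moved up or down beyond 5 SD of buffer control wells, in both duplicate plates, actives on both sides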
TRPC4 ctr inh 2: mouse TRPC4 off-target activity of TRPC6 modulators, second screen. shares compounds with TRPC6 inh. HEK293 TRPC4/mu-opioid, membrane potential dye fluorescence; stimulated with maximal-effect DAMGO. inhibition, % at 10 µM. actives 55% (n = 2,400);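 active means drop in membrane potential signal beyond 5 SD of the control wells in both duplicate plates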;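 further: TRPC4 counter screen for TRPC6 hits run under conditions tuned for TRPC6 not TRPC4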
TRPC6 inh conf: mouse TRPC6 inhibitor confirmation. shares compounds with TRPC6 inh. HEK293-TRPC6, membrane potential dye, ACh-evoked depolarization. inhibition, % at 10 µM. actives 43% (n = 3,300);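 active means fluorescence ratio falls more than 5 SD below the full-stimulation control mean, in both duplicate runs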;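 further: integrated fluorescence ratio of peak minus minimum over baseline after agonist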
TRPC6 act confirm: mouse TRPC6 activator confirmation; shares compounds with TRPC6 inh; HEK293-TRPC6 membrane potential dye fluorescence, FDSS; activation, % at 10 µM; actives 11% (n = 2,800); AID 488961;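 active means ratio signal rise beyond 5 SD above unstimulated control wells' mean, seen in both duplicate runs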
Each line names hits and unclear results; the compound was inactive in the other large screens (follow-up assays come after a bar, where shown).

COc1ccc(C(C(=O)NC2CCCC2)N(CC2CCCO2)C(=O)Cn2nnc(-c3ccc(C)o3)n2)cc1 (centres undefined)	TRPC6 inh -6.2 | HEK293 MPD ctr-2 inactive | HEK293 MPD ctr 2-2 inactive | TRPC4 ctr mod inactive | TRPC4 ctr inh 2 inactive | TRPC6 inh conf inactive | TRPC6 act confirm inactive
O=C(NCc1nc2ccccc2[nH]1)C1=C[C@H](c2ccc(C(F)(F)F)cc2)C[C@H](OCCCCO)O1	none
Oc1ccc(Nc2nc(N3CCCC3)c3ccccc3n2)cc1	TRPC4 inh -6, TRPC6 inh -11 | TRPC4 spec 2 56% | TRPC4 spec -19% | HEK293 MPD ctr 2-1 32% | HEK293 MPD ctr-1 -262% | TRPC6 inh conf 71% | TRPC6 act confirm inactive
CCOC(=O)N1CCN(S(=O)(=O)c2ccc(C(=O)NNc3nc4c(C)cccc4s3)cc2)CC1	none
COc1ccc(-n2c(O)c(/C=N/NS(=O)(=O)c3cc(C)ccc3C)c3ccccc3c2=O)cc1OC	none
CCC(C)(C)NC(=O)C(c1cccn1C)N(C(=O)Cn1nnc2ccccc21)c1ccc(OC)cc1OC (centres undefined)	TRPC6 act 12, TRPC6 inh -8.1 | HEK293 MPD ctr-2 124% | HEK293 MPD ctr 2-2 inactive | TRPC4 ctr mod 44% | TRPC4 ctr inh 2 41% | TRPC6 inh conf 38% | TRPC6 act confirm 68%
Cc1cc(C)n(-c2ccc(S(=O)(=O)N3CCCC3)cc2[N+](=O)[O-])n1	none
CC(C)N(C(=O)Cn1cc(SCC(=O)NCC2CCCO2)c2ccccc21)C(C)C (centres undefined)	none
CCOc1ccc(NC(C)c2cc(Cl)ccc2O)cc1 (centres undefined)	TRPC6 inh -5.19 | HEK293 MPD ctr-2 inactive | HEK293 MPD ctr 2-2 inactive | TRPC4 ctr mod -15.0% | TRPC4 ctr inh 2 37.5% | TRPC6 inh conf inactive | TRPC6 act confirm inactive
Cc1cc(Nc2cccc([N+](=O)[O-])c2)c2cccc(C)c2n1	TRPC6 inh -6.8 | TRPC4 spec 2 62.0% | TRPC4 spec -24.2% | HEK293 MPD ctr 2-1 43.0% | HEK293 MPD ctr-1 -443.5% | TRPC6 inh conf inactive | TRPC6 act confirm inactive
CCOc1ccc(CNc2ccc3c(c2)ncn3C(C)(C)C)cc1	TRPC6 inh -8.5 | TRPC4 spec 2 inactive | TRPC4 spec inactive | HEK293 MPD ctr 2-1 inactive | HEK293 MPD ctr-1 inactive | TRPC6 inh conf 66% | TRPC6 act confirm inactive
CN(C)CCc1cc2c(c3c1ccc1ccccc13)OCO2	TRPC6 inh -5.18 | HEK293 MPD ctr-2 inactive | HEK293 MPD ctr 2-2 inactive | TRPC4 ctr mod -10.5% | TRPC4 ctr inh 2 47.0% | TRPC6 inh conf inactive | TRPC6 act confirm inactive
Cc1cc(N2CCC(N(C)C3CCCC3)CC2)nc2cc(O)ccc12	TRPC6 inh -6.73 | HEK293 MPD ctr-2 -281.5% | HEK293 MPD ctr 2-2 inactive | TRPC4 ctr mod -54.0% | TRPC4 ctr inh 2 47.0% | TRPC6 inh conf 43.0% | TRPC6 act confirm inactive
Cc1ccc2c(c1)CCCN2C(=O)NC1CCCCC1	TRPC6 inh -6.9 | TRPC4 spec 2 inactive | TRPC4 spec inactive | HEK293 MPD ctr 2-1 inactive | HEK293 MPD ctr-1 inactive | TRPC6 inh conf inactive | TRPC6 act confirm inactive
COn1c(-c2ccc(C)cc2)nc2ncccc21	none
COc1ccc(Nc2nc(N3CCCCC3)c3ccccc3n2)cc1	TRPC6 inh -7.5 | TRPC4 spec 2 inactive | TRPC4 spec inactive | HEK293 MPD ctr 2-1 inactive | HEK293 MPD ctr-1 inactive | TRPC6 inh conf inactive | TRPC6 act confirm inactive
Cn1cc(/C=C(\NC(=O)c2ccccc2)C(=O)N2CCOCC2)c2ccccc21	none
O=C(c1ccc(Cn2cc([N+](=O)[O-])cn2)o1)N1CCCCCC1	none
COc1cc(OC)c2c(-c3ccccc3)cc(=O)oc2c1C(CCN1CCCCC1)c1ccc(N(C)C)cc1 (centres undefined)	TRPC4 agonist 116, TRPC6 inh -6.23 | HEK293 MPD ctr-2 inactive | HEK293 MPD ctr 2-2 inactive | TRPC4 ctr mod 36.0% | TRPC4 ctr inh 2 103.5% | TRPC6 inh conf 55.0% | TRPC6 act confirm inactive
COCCCNC(=S)Nc1ccc2nc(N3CCOCC3)cc(C)c2c1	none
CC(C)(C)c1ccc(S(=O)(=O)N2CCC(CO)(CC3CCCCO3)CC2)cc1 (centres undefined)	TRPC6 inh -5.82 | HEK293 MPD ctr-2 inactive | HEK293 MPD ctr 2-2 inactive | TRPC4 ctr mod 17.0% | TRPC4 ctr inh 2 inactive | TRPC6 inh conf inactive
CCN(CC)c1ccc(/C=N/NC(=O)CCC(=O)NCc2ccccc2)c(O)c1	none
Nc1ccc(N=Nc2ccccc2O)c(N)c1	TRPC6 inh -6.5 | HEK293 MPD ctr-2 -174% | HEK293 MPD ctr 2-2 inactive | TRPC4 ctr mod 28% | TRPC4 ctr inh 2 98% | TRPC6 inh conf inactive | TRPC6 act confirm inactive
CN(C)CCN(C(=O)c1ccco1)c1nc2cc3c(cc2s1)OCCO3	TRPC6 inh -5.3 | HEK293 MPD ctr-2 -136% | HEK293 MPD ctr 2-2 inactive | TRPC4 ctr mod -40% | TRPC4 ctr inh 2 88% | TRPC6 inh conf 60% | TRPC6 act confirm inactive
CC(C)(C)c1ccc(S(=O)(=O)N2CCC(N3CCCCC3)CC2)cc1	TRPC6 act 20 | HEK293 MPD ctr-2 238% | HEK293 MPD ctr 2-2 inactive | TRPC4 ctr mod 41% | TRPC4 ctr inh 2 36% | TRPC6 inh conf inactive | TRPC6 act confirm 122%
